Bioassay records from PubChem BioAssay.
RanGTP-Imp inh: inhibitors of RanGTP-importin-beta interaction, primary screen, biochemical, FRET, CFP-Ran, YFP-importin-beta, homogeneous. cell-free CFP-Ran/YFP-importin-beta FRET ratio. inhibition, % (test concentration not listed). 300,000 tested, 1.1% active. AID 2216;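 active = more than half of the replicate wells show a fall in the fluorescence ratio signal beyond about 16%, limit read from the data, passing the limit was not always enough; inconclusive = exactly half of the replicate wells pass the set limit; inactive = fewer than half of replicates pass the limit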;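 also: 0% = DMSO wells and 100% = Ran loaded with GDP instead of GTP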
Runt-CBFb FRET: Runt domain-CBFb interaction inhibition; Q01196+Q13951; Cerulean-Runt/Venus-CBFb FRET ratio 530/480, 1 h; inhibition, % at 20 µM; 220,000 tested, 0.46% active; AID 1496;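 active = inhibition over about 50% at 20 µM in the single-dose screen, limit read from the data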;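 also: 0% = DMSO wells and 100% = excess unlabeled CBFb competitor control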
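Measured by: fluorescence energy transfer, 422 nm excitation, 530/480 nm emission; Assay system: Cerulean-Runt domain; Medium: Tris pH 7.5 buffer with BSA; Measure: loss of energy transfer signal; Controls: 5 µM unlabeled CBFb as full-inhibition high control; Incubation: protein complex preformed 1 h, compound exposure 1 h, room temperature, dark.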
Tb hexokinase: T. brucei hexokinase 1 inhibition. recombinant TbHK1, G6PDH-coupled NADH A340. inhibition, % at 10 µM. 220,000 tested, 0.11% active;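 active = inhibition of 50% or more in the single-dose primary screen; inactive = inhibition below 50%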
Runt-SMMHC FRET: Runt domain-CBFb-SMMHC interaction inhibition. Q01196+Q13951. Cerulean-Runt/Venus-CBFb-SMMHC FRET ratio 530/480, 1 h. inhibition, % at 20 µM. 220,000 tested, 0.74% active. AID 1434;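 active = mean inhibition across duplicate retests at 20 µM reaching about 50%, limit read from the data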;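 also: 0% = DMSO wells and 100% = wells with excess untagged CBFb-SMMHC; inhibitors lower the FRET ratio by blocking Runt binding to CBFb-SMMHC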
Hck-Nef inh: blocks Nef-activated human Hck kinase | Recombinant Hck-YEEI plus Nef, Z-Lyte FRET kinase assay | 220,000 tested, 0.68% active | inhibition, % at 20 µM | P08631;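 active = Hck-Nef kinase inhibition above about 50%, limit read from the data; inactive = inhibition below that limit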;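 also: 0% = DMSO with Hck plus Nef and 100% = Hck alone without Nef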
14-3-3 Bad PPI: disrupts binding of bovine 14-3-3 zeta to phospho-Bad peptide; TR-FRET 14-3-3zeta/Dy647-pBad peptide displacement, 1 h; AID 781; P63103; 220,000 tested, 0.71% active; inhibition, % at 21.7 µM;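 active = inhibition above about 70%, limit read from the data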;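 also: 0% = full 14-3-3 plus peptide FRET controls and 100% = background without 14-3-3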
Target sequence (P63103 whole entry, looked up): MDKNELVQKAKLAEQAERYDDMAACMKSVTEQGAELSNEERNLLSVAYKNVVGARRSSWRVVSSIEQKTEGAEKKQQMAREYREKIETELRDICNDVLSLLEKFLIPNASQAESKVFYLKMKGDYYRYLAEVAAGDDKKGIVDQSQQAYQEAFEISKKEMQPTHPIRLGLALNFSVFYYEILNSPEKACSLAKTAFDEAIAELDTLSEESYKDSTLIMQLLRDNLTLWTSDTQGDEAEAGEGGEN
An asterisk follows results filed as active; ? = inconclusive; . = not tested or not shown; [ ] = another dose, or the depositor's remark. An excerpt weighted towards active compounds, which were near 2.2% of everything screened.

SMILES | RanGTP-Imp inh | Runt-CBFb FRET | Tb hexokinase | Runt-SMMHC FRET | Hck-Nef inh | 14-3-3 Bad PPI
N#CCC(=O)N/N=C/c1ccc(N2N=C(c3ccccc3)CC2c2ccccc2)cc1 (stereo not given) | 99* | . | . | . | . | .
CCOc1ccccc1OCCOCCN1CCN(Cc2ccccc2)CC1 | 5 | 1 | 5 | -3 | 16 | 84*
CCOc1ccccc1NC(=O)N1CCC(NC(=O)c2cccc(C)c2)CC1 | ? | -3 | -10 | -4 | 0 | 80*[fluorescence artefact?]
c1ccc2c(c1)ncc1cccn12 | -1 | -1 | -3 | 5 | 2 | -3
COc1cc2cc(C(=O)N3CCN(Cc4ccc5c(c4)OCO5)CC3)c(=O)oc2cc1OC | 6 | 28 | -31 | 55* | 29 | 2
O=S(=O)(NCC(c1ccc2c(c1)OCO2)N1CCN(c2ccccc2)CC1)c1ccccc1 (stereo not given) | 0 | . | . | . | . | .
COc1ccccc1CNC(=O)COC(=O)Cc1ccc(F)cc1 | 0 | . | . | . | . | .
COc1ccc(NC(=O)CSc2nc3sc(C)cc3c(=O)n2C)c(OC)c1 | 3 | . | . | . | . | .
O=C(NCCCN1CCOCC1)C(=O)NCCc1ccccc1 | 2 | 0 | -5 | 0 | 2 | 3
Cc1cc2nc3c(=O)n(C4CCCCC4)c(=O)[nH]c3nc2cc1N | . | -8 | 5 | -205 | 0 | 4
Cc1cc(-c2csc(NCc3ccccc3)n2)c(C)n1C | . | 2 | -10 | -21 | 65* | 98*
Cc1cccc(NC(=S)N/N=C/c2ccc(Cl)c([N+](=O)[O-])c2)c1 | 44* | 0 | -8 | -25 | 0 | 0
CCc1cc(=O)oc2cc(OC(C)C(=O)NCC3CCC(C(=O)O)CC3)c(Cl)cc12 (stereo not given) | -4 | . | . | . | . | .
Cc1cc2c(c(=O)n1C)C(Cc1ccccc1)C(C#N)=C(N)O2 (stereo not given) | 63* | 123* | -5 | 146* | 2 | -1
Cc1ccc(C(=O)OCN2C(=O)c3ccccc3C2=O)cc1S(=O)(=O)N1CCOCC1 | 4 | . | . | . | . | .
N#CC(C#N)=C1c2cc(S(N)(=O)=O)ccc2-c2ccc(S(N)(=O)=O)cc21 | . | -4 | -10 | -7 | 21 | 81*
Cc1ccc(S(=O)(=O)N2CCC(C(=O)C3C(=O)CCCC3=O)CC2)cc1 | -2 | -1 | -8 | 0 | 24 | -11
CCN1C(=O)CSc2ccc(C(=O)NCc3ccco3)cc21 | 23* | 1 | 0 | 7 | -2 | -7
CC(=O)Oc1ccc2cc(-c3ccccc3)c(=O)oc2c1 | 81* | 27 | -5 | 81* | 3 | 2
O=C(NCCCNCCCNC(=O)c1ccccn1)c1ccccn1 | 0 | 0 | -2 | 0 | 1 | 15
Cc1cc(C)c(S(=O)(=O)Nc2ccccc2-c2ccccc2)c(C)c1 | ? | -1 | 8 | 0 | 2 | 7
CC(CCc1ccccc1)NC(=O)C1CCN(S(=O)(=O)N2CCOCC2)CC1 (stereo not given) | 4 | -2 | -4 | 1 | 2 | 1
O=S(=O)(c1ccc2nc(Cc3ccccc3)[nH]c2c1)N1CCOCC1 | 1 | 0 | -1 | -4 | 0 | 88*
CC1=NN(C(=O)COc2ccc(C)c(C)c2)C(O)(c2ccccc2)C1 (stereo not given) | 22* | 1 | 6 | 1 | 3 | 1
CCOC(=O)N1CCC(NC(=O)c2ccc3c(c2)sc2nc(-c4cccc(OC)c4)cn23)CC1 | 4 | 5 | -11 | -3 | 27 | 75*
SMILES | RanGTP-Imp inh | Runt-CBFb FRET | Tb hexokinase | Runt-SMMHC FRET | Hck-Nef inh | 14-3-3 Bad PPI
CCOCCCn1c(=NC(=O)c2ccc(OC)c(OC)c2)c(C#N)cc2c(=O)n3cccc(C)c3nc21 | 86* | 106* | -4 | 143* | 13 | .
CC(C)(C)OC(=O)CNC(=O)c1[nH]cnc1C(=O)NCCCCCNC(=O)OC(C)(C)C | -1 | . | . | . | . | .
CC1Cc2cc(S(=O)(=O)N3CCC(C(N)=O)CC3)ccc2N1C(=O)C1CC1 (stereo not given) | 18* | . | . | . | . | .
CCCn1nc(NC(=O)C2CCCO2)c2cc3ccc(C)cc3nc21 (stereo not given) | 21* | 18 | -18 | 29 | 28 | -5
CCCCN1C=C(C(=O)OC)C(c2ccccc2C(F)(F)F)C(C(=O)OC)=C1 | 94* | 67* | -2 | 62* | -9 | -1
Fc1cccc2sc(Nc3nc4cc5c(cc4s3)OCO5)nc12 | 3 | 4 | -1 | 8 | 11 | -14
Cc1ccc2c(CN3CCN(Cc4ccccc4)CC3)cc(=O)oc2c1 | 1 | . | . | . | . | .
O=C(COc1ccccc1[N+](=O)[O-])Nc1ccc(NC(=O)c2cc3ccccc3o2)cc1 | 7 | -2 | -21 | -6 | 24 | 90*
CC(=O)Nc1ccc(/C=N/NC(=O)c2cccc(S(=O)(=O)N3CCOCC3)c2)cc1 | -1 | 0 | -24 | 3 | 5 | -18
CCC(C)c1ccc(NC(=O)COC(=O)C2=COCCO2)cc1 (stereo not given) | -3 | -1 | -8 | 2 | 2 | -2
COc1cccc(/C=N/N2C(=O)CSC2=S)c1O | 0 | 35 | 2 | 28 | -20 | 0
c1ccc(-n2cccc2CNC2CCCCC2)cc1 | ? | -2 | 6 | -4 | 0 | 70*
CCOc1ccc(NC(=S)NNc2ccnc3cc(Cl)ccc23)cc1 | -4 | 6 | -5 | 6 | -6 | -6
CCOc1cc(/C=C2\CCCc3c2nc2ccccc2c3C(=O)O)ccc1OC | 47* | . | . | . | . | .
COC(=O)C1=CNC=C(C(=O)OC)C1c1cccc2ccccc12 | 0 | . | . | . | . | .
CCN(CC(=O)Nc1ccc2c(c1)OCCO2)C(=O)C(C)Oc1ccc(Cl)cc1 (stereo not given) | -1 | . | . | . | . | .
N#CC1=C(N)Oc2cc(N)ccc2C1C1CC=CCC1 (stereo not given) | 141* | 42 | 3 | 41 | 2 | 6
C=CCn1c(SCC(=O)Nc2ccc(O)cc2)nc2sc(CC)cc2c1=O | -3 | . | . | . | . | .
CCCc1cc(Nc2c(C)n(C)n(-c3ccccc3)c2=O)n2c(nc3ccccc32)c1C#N | 107* | 27 | -9 | 44 | 0 | 2
COc1ccc(/C=C2\SC(=O)N(CC(=O)NC3C=CS(=O)(=O)C3)C2=O)cc1 (stereo not given) | 2 | . | . | . | . | .
CCCNC(=O)c1c(N)n(-c2cc(OC)cc(OC)c2)c2nc3ccccc3nc12 | 58* | 33 | -1 | 109* | 23 | 18
O=C1OCCN1C(=O)[C@H]1[C@H](c2ccc(Cl)cc2)C(c2cccc(Cl)c2)=NN1c1ccccc1 | 30* | 28 | -9 | 57 | 11 | 2
O=C(COc1ccccc1)N=C1SC2CS(=O)(=O)CC2N1c1ccc(F)cc1 (stereo not given) | -3 | . | . | . | . | .
COc1cc2ncnc(N[C@H](C)c3ccccc3)c2cc1OC | -1 | . | . | . | . | .
